Test results as given in ChEMBL document CHEMBL1128223 (J Med Chem, 1995).

Tests used:
[1] = MDR ratio as the ratio of IC50 value against SKVLB to that of SKOV3,; type: functional
HT-29 [2] = assay: Cytotoxicity was determined in vitro in HT-29 cells(colon) of human tumor cell lines by using MTT assay; type: functional, cell-based
Outline: (§1)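 MTT microculture tetrazolium assay. Cells grown in α-MEM with 15% heat-inactivated FBS, glutamine, pyruvate, insulin and nonessential amino acids at 37 °C, 5% CO2. Seeded at 1500–4000 cells/well and allowed to adhere overnight. Exposed to compound for 48 h, then fresh medium for 48 h, quadruplicate per concentration. MTT 4 h, dye extracted in DMSO, A570 read. IC50 (50% cell kill) from four-parameter logistic fit.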

SK-OV-3 = assay: Cytotoxicity was determined in vitro in SK-OV-3 cells (ovarian) of human tumor cell lines by using MTT assay; type: functional, cell-based; outline: as §1
SK-VLB = assay: Cytotoxicity was determined in vitro in SKVLB cells(ovarian with upregulated MDRp-glycoprotein) of human tumor cell lines by using MTT assay; type: functional, cell-based; outline: as §1
Mus musculus [3] = assay: The body weight loss was measured in mice in vivo by using the HT-29 Human colon Xenograft model at a dose of 7 mg/kg; type: functional
Outline: (§2)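 HT29 subcutaneous flank xenografts in female nu/nu mice, 6 per group. Compound in 0.1 M acetate buffer pH 5, 0.2 mL s.c., twice weekly for 5 weeks. Body weight monitored twice weekly. Value is group mean body weight loss, with ≥30% loss considered lethal. Dose ceiling set beforehand by dose-ranging in naive mice on the same schedule.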

Mus musculus [4] = assay: The no. of deaths of mice(infected with HT-29 cells) was reported at a dose of 7 mg/kg; type: functional
Outline: (§3)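 HT29 s.c. xenografts in female nu/nu mice, 6 per group. Compound given s.c. in 0.1 M sodium acetate pH 5, twice weekly for 5 weeks. Body weights monitored; mean body weight loss and deaths recorded per dose group. Dose range included the highest dose from a dose-ranging study in naive mice, in which ≥30% weight loss was considered lethal.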

Mus musculus [5] = assay: In vivo efficacy of tumor growth ratio(T/B) of compound was calculated by using the HT-29 Human colon Xenograft model in mice at a dose of 9 mg/kg; type: functional
Outline: (§4)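 Female nu/nu mice (18–24 g) given 10^6 HT29 cells subcutaneously in the left axillary flank. Grouped at 6 per dose with matched body weight and palpable tumor of about 150 mm². Compound in 0.1 M sodium acetate pH 5, 0.2 mL s.c., twice weekly for 5 weeks. Volume = length × width²/2 by calipers. T/B = end-of-treatment mean volume divided by initial mean volume.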

Mus musculus [6] = assay: The no. of deaths of mice(infected with HT-29 cells) was reported at a dose of 5 mg/kg; type: functional; outline: as §3
Mus musculus [7] = assay: In vivo efficacy of tumor growth ratio(T/B) of compound was calculated by using the HT-29 Human colon Xenograft model in mice at a dose of 5 mg/kg; type: functional; outline: as §4
Mus musculus [8] = assay: The body weight loss was measured in mice in vivo by using the HT-29 Human colon Xenograft model at a dose of 11 mg/kg; type: functional; outline: as §2
HT-29 [9] = assay: In vivo efficacy of tumor growth ratio(T/B) of compound was calculated by using the HT-29 Human colon Xenograft model in mice at a dose of 7 mg/kg; type: functional; outline: as §4
Mus musculus [10] = assay: (§5) The no. of deaths of mice(infected with HT-29 cells) was reported at a dose of 9 mg/kg; type: ADME, organism-based; parameters: dose 9 mg/kg; details: in vivo; outline: as §3
Mus musculus [11] = assay: In vivo efficacy of tumor growth ratio(T/B) of compound was calculated by using the HT-29 Human colon Xenograft model in mice at a dose of 11 mg/kg; type: functional; outline: as §4
Mus musculus [12] = assay: The no. of deaths of mice(infected with HT-29 cells) was reported at a dose of 11 mg/kg; type: functional; outline: as §3
Mus musculus [13] = assay: The body weight loss was measured in mice in vivo by using the HT-29 Human colon Xenograft model at a dose of 9 mg/kg; type: functional; outline: as §2
LOX IMVI = assay: Cytotoxicity was determined in vitro in LOX cells (melanoma) of human tumor cell lines by using MTT assay; type: functional, cell-based
Outline: (§6)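 Cells grown in α-MEM with 15% heat-inactivated FBS, 2 mM L-glutamine, 1 mM pyruvate, insulin and nonessential amino acids at 37 °C, 5% CO2. Seeded at 1500–4000 cells/well and allowed to adhere overnight. Exposed to compound for 48 h, then to fresh medium for 48 h, in quadruplicate per concentration. MTT for 4 h, dye extracted in DMSO, A570 read. IC50 (50% cell kill) from four-parameter logistic fit.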

T47D = assay: Cytotoxicity was determined in vitro in T47D cells(breast) of human tumor cell lines by using MTT assay; type: functional, cell-based; outline: as §6
Mus musculus [14] = assay: The body weight loss was measured in mice in vivo by using the HT-29 Human colon Xenograft model at a dose of 5 mg/kg; type: functional; outline: as §2
Mus musculus [15] = assay: The body weight loss was measured in mice in vivo by using the HT-29 Human colon Xenograft model at a dose of 2 mg/kg; type: functional; outline: as §3
Mus musculus [16] = assay: The body weight loss was measured in mice in vivo by using the HT-29 Human colon Xenograft model at a dose of 1 mg/kg; type: functional; outline: as §3
Mus musculus [17] = assay: In vivo efficacy of tumor growth ratio(T/B) of compound was calculated by using the HT-29 Human colon Xenograft model in mice at a dose of 4 mg/kg; type: functional
Outline: (§7)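 Female nu/nu mice, 10⁶ HT29 cells implanted subcutaneously in the flank. Groups of 6 started at about 150 mm2 palpable tumor. Compound in 0.1 M sodium acetate pH 5 given s.c. twice weekly for 5 weeks. Tumor volume from calipers as length × width²/2. T/B is mean volume at end of treatment divided by mean initial volume.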

Mus musculus [18] = assay: The no. of deaths of mice(infected with HT-29 cells) was reported at a dose of 4 mg/kg; type: functional; outline: as §3
Mus musculus [19] = assay: The body weight loss was measured in mice in vivo by using the HT-29 Human colon Xenograft model at a dose of 4 mg/kg; type: functional; outline: as §3
Mus musculus [20] = assay: The body weight loss was measured in mice in vivo by using the HT-29 Human colon Xenograft model at a dose of 3 mg/kg; type: functional; outline: as §3
Mus musculus [21] = assay: The no. of deaths of mice(infected with HT-29 cells) was reported at a dose of 1 mg/kg; type: functional; outline: as §3
Mus musculus [22] = assay: The no. of deaths of mice(infected with HT-29 cells) was reported at a dose of 2 mg/kg; type: functional; outline: as §3
Mus musculus [23] = assay: The no. of deaths of mice(infected with HT-29 cells) was reported at a dose of 3 mg/kg; type: functional; outline: as §3
Mus musculus [24] = assay: In vivo efficacy of tumor growth ratio(T/B) of compound was calculated by using the HT-29 Human colon Xenograft model in mice at a dose of 1 mg/kg; type: functional; outline: as §7
Mus musculus [25] = assay: In vivo efficacy of tumor growth ratio(T/B) of compound was calculated by using the HT-29 Human colon Xenograft model in mice at a dose of 2 mg/kg; type: functional; outline: as §7
Mus musculus [26] = assay: In vivo efficacy of tumor growth ratio(T/B) of compound was calculated by using the HT-29 Human colon Xenograft model in mice at a dose of 3 mg/kg; type: functional; outline: as §7
Mus musculus [27] = assay: In vivo efficacy of tumor growth ratio(T/B) of compound was calculated by using the HT-29 Human colon Xenograft model in mice at a dose of 6 mg/kg; type: functional; outline: as §4
Mus musculus [28] = assay: The no. of deaths of mice(infected with HT-29 cells) was reported at a dose of 6 mg/kg; type: functional; outline: as §3
Mus musculus [29] = assay: The body weight loss was measured in mice in vivo by using the HT-29 Human colon Xenograft model at a dose of 6 mg/kg; type: functional; outline: as §2
Mus musculus [30] = assay: The body weight loss was measured in mice in vivo by using the HT-29 Human colon Xenograft model at a dose of 12 mg/kg; type: functional; outline: as §2
Mus musculus [31] = assay: as §5; type: functional; outline: as §3
Mus musculus [32] = assay: The no. of deaths of mice(infected with HT-29 cells) was reported at a dose of 12 mg/kg; type: ADME, organism-based; parameters: dose 12 mg/kg; details: in vivo; outline: as §3
Mus musculus [33] = assay: In vivo efficacy of tumor growth ratio(T/B) of compound was calculated by using the HT-29 Human colon Xenograft model in mice at a dose of 12 mg/kg; type: functional; outline: as §4

SMILES | MDR ratio [1] | IC50 (HT-29 [2]) [nM] | IC50 (SK-OV-3) [nM] | IC50 (SK-VLB) [nM] | Efficacy (Mus musculus [5]) | BW loss (Mus musculus [13]) [%] | IC50 (LOX IMVI) [nM] | IC50 (T47D) [nM] | BW loss (Mus musculus [20]) [%] | Deaths (Mus musculus [23]) | Efficacy (Mus musculus [26]) | also measured
CC[C@@]1(O)C(=O)OCc2c1cc1n(c2=O)Cc2c-1nc1cc3c(cc1c2CCl)OCCO3 | 2 | 13 | 4 | 8 | – | – | – | – | – | – | – | –
CC[C@@]1(O)C(=O)OCc2c1cc1n(c2=O)Cc2cc3c(CN(C)C)c(O)ccc3nc2-1 [TOPOTECAN] | – | 25 | 44 | 149 | 4.3 | 17 | 5 | 104 | – | – | – | BW loss (Mus musculus [3]): 11%; Deaths (Mus musculus [4]): 0; Deaths (Mus musculus [6]): 0; Efficacy (Mus musculus [7]): 8.6; BW loss (Mus musculus [8]): 23%; Efficacy (HT-29 [9]): 7; Deaths (Mus musculus [10]): 2; Efficacy (Mus musculus [11]): 2.9; Deaths (Mus musculus [12]): 0; BW loss (Mus musculus [14]): 15%
CC[C@@]1(O)C(=O)OCc2c1cc1n(c2=O)Cc2c-1nc1cc3c(cc1c2CN1CCN(C)CC1)OCO3.O=C(O)C(F)(F)F | – | 2 | 4 | 17 | – | – | 0.5 | 30 | 12 | 0 | 0.9 | BW loss (Mus musculus [15]): 8%; BW loss (Mus musculus [16]): 11%; Efficacy (Mus musculus [17]): 0.6; Deaths (Mus musculus [18]): 0; BW loss (Mus musculus [19]): 20%; Deaths (Mus musculus [21]): 0; Deaths (Mus musculus [22]): 0; Efficacy (Mus musculus [24]): 6.4; Efficacy (Mus musculus [25]): 1.7
CC[C@@]1(O)C(=O)OCc2c1cc1n(c2=O)Cc2c-1nc1cc3c(cc1c2CN1CCN(C)CC1)OCCO3.O=C(O)C(F)(F)F | 6 | 6 | 16 | 102 | 0.8 | 7 | 1 | 38 | 8 | 0 | 5.5 | Efficacy (Mus musculus [27]): 1.6; Deaths (Mus musculus [28]): 0; BW loss (Mus musculus [29]): 5%; BW loss (Mus musculus [30]): 22%; Deaths (Mus musculus [31]): 0; Deaths (Mus musculus [32]): 2; Efficacy (Mus musculus [33]): 0.4
CC[C@@]1(O)C(=O)OCc2c1cc1n(c2=O)Cc2cc3ccccc3nc2-1 [CAMPTOTHECIN] | – | 46 | 37 | 41 | – | – | 48 | 207 | – | – | – | –
COc1cccc2c1C(=O)c1c(O)c3c(c(O)c1C2=O)C[C@@](O)(C(=O)CO)C[C@@H]3O[C@H]1C[C@H](N)[C@H](O)[C@H](C)O1 [DOXORUBICIN] | 160 | 331 | 36 | 5650 | – | – | 42 | 72 | – | – | – | –
